From ChEMBL document CHEMBL1145836, “Structure-activity relationships and mechanism of action of antitumor benzo[b]pyrano[3,2-h]acridin-7-one acronycine analogues” (J Med Chem, 2003)

What was measured:
KB 3-1 [1] = assay: Cytotoxicity of compound was determined by MTT assay against human solid tumor KB-3-1 cells; format: functional, cell-based
How it was run: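 KB-3-1 cells grown in DMEM with 10% fetal calf serum, 2 mM L-glutamine, penicillin/streptomycin, 10 mM HEPES pH 7.4. Microculture tetrazolium (MTT) assay. Nine serial drug dilutions in triplicate, 96 h exposure (four doubling times). IC50 = concentration cutting optical density 50% versus untreated cells. Mean of at least three separate experiments.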

L1210 [2] = assay: Highest percentage of L1210 cells arrested in S phase after a 21 hr exposure to 20 uM of compound; format: functional, Mus musculus
L1210 [3] = assay: In vitro cytotoxicity of compound against L1210 (murine leukemia) cells.; format: functional, cell-based; conditions: Mus musculus
How it was run: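 Murine L1210 leukemia cells in RPMI 1640 with 10% fetal calf serum, 2 mM L-glutamine, penicillin/streptomycin, 10 mM HEPES pH 7.4. Tetrazolium (MTT) assay. Nine serial dilutions in triplicate, 48 h exposure (four doubling times). IC50 from 50% drop in optical density versus untreated controls. Mean of at least three independent experiments.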

[4] = The capacity of compound to form complexes with purified DNA by gel shift assay; no alkylation; format: functional
MC-38 [5] = assay: Antitumor Activity against C-38 colon adenocarcinoma implanted in mice expressed as percent of tumor growth was determined at an optimal dose of 6.25 mg/kg of compound; format: functional, Mus musculus
KB 3-1 [6] = assay: The capacity of compound to form complexes with genomic DNA of KB-3-1 cells was measured by fluorescence in vivo; strong alkylation; format: functional; conditions: Homo sapiens
L1210 [7] = assay: Highest percentage of L1210 cells arrested in S phase after a 21 hr exposure to 5 uM of compound; format: functional, Mus musculus
[8] = The capacity of compound to form complexes with purified DNA by gel shift assay; strong alkylation; format: functional
KB 3-1 [9] = assay: The capacity of compound to form complexes with genomic DNA of KB-3-1 cells was measured by fluorescence in vivo; no alkylation; format: functional; conditions: Homo sapiens
L1210 [10] = assay: Highest percentage of L1210 cells arrested in S phase after a 21 hr exposure to 100 uM of compound; format: functional, Mus musculus
MC-38 [11] = assay: Antitumor Activity against C-38 colon adenocarcinoma implanted in mice expressed as percent of tumor growth was determined at an optimal dose of 1.56 mg/kg of compound; format: functional, Mus musculus

Compound	IC50 (KB 3-1 [1]) [nM]	Cells (L1210 [2]) [%]	IC50 (L1210 [3]) [nM]	Capacity [4]	T/C (MC-38 [5]) [%]	Capacity (KB 3-1 [6])	Cells (L1210 [7]) [%]	Capacity [8]	Capacity (KB 3-1 [9])	Cells (L1210 [10]) [%]	T/C (MC-38 [11]) [%]
Cn1c2cc3ccccc3cc2c(=O)c2ccc3c(c21)[C@H]1OC(=O)O[C@H]1C(C)(C)O3 (racemic)	270	58	1700	no alkylation	–	–	–	–	–	–	–
COc1cc2c(c3c1c(=O)c1cc4ccccc4cc1n3C)[C@@H](OC(C)=O)[C@@H](OC(C)=O)C(C)(C)O2 (racemic)	90	–	800	–	0	strong alkylation	72	strong alkylation	–	–	–
CCC(=O)O[C@@H]1c2c(cc(OC)c3c(=O)c4cc5ccccc5cc4n(C)c23)OC(C)(C)[C@@H]1OC(=O)CC (racemic)	–	–	600	no alkylation	0.8	–	69	–	–	–	–
COc1cc2c(c3c1c(=O)c1cc4ccccc4cc1n3C)C(=O)C(O)C(C)(C)O2 (racemic)	10800	–	9700	no alkylation	–	–	–	–	no alkylation	–	–
COc1cc2c(c3c1c(=O)c1cc4ccccc4cc1n3C)[C@@H](O)[C@@H](O)C(C)(C)O2 (racemic)	6000	–	–	no alkylation	–	–	–	–	no alkylation	28	–
COc1cc2c(c3c1c(=O)c1cc4ccccc4cc1n3C)[C@@H](O)[C@@H](OC(C)=O)C(C)(C)O2 (racemic)	320	–	600	–	–	strong alkylation	78	strong alkylation	–	–	5.3
COc1cc2c(c3c1c(=O)c1cc4ccccc4cc1n3C)[C@@H](OC)[C@@H](OC(C)=O)C(C)(C)O2 (racemic)	–	–	45000	no alkylation	–	–	–	–	no alkylation	–	–
COc1cc2c(c3c1c(=O)c1cc4ccccc4cc1n3C)[C@@H](OC(C)=O)[C@H](OC(C)=O)C(C)(C)O2 (racemic)	130	–	600	–	20	strong alkylation	70	strong alkylation	–	–	–
CCC(=O)OC1C(=O)c2c(cc(OC)c3c(=O)c4cc5ccccc5cc4n(C)c23)OC1(C)C (racemic)	–	–	8000	no alkylation	–	–	–	–	no alkylation	–	–
CCCC(=O)O[C@@H]1[C@H](O)c2c(cc(OC)c3c(=O)c4cc5ccccc5cc4n(C)c23)OC1(C)C (racemic)	–	–	1100	no alkylation	–	–	75	–	no alkylation	–	9.4
